Measurements as given in publication PMC9464004 (Drug Design, Development and Therapy, 2022).
Like-named read-outs stand apart in the source and are kept apart here.

Legend:
[1] = test system: Chinese healthy subjects; format: in vivo, human
How it was run: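 Safety population comprised all randomized subjects receiving ≥1 double-blind dose (200 or 400 mg daily test compound or placebo, 8 days), analysed by treatment received. TEAEs were counted from first dose to study end and graded by NCI-CTCAE. Vital signs, ECG and local-lab haematology, coagulation, biochemistry, serology, urinalysis and pregnancy tests were monitored. Summaries were descriptive, with no significance testing.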

[2] = format: in vivo, human; conditions: for CL/F: mean ± SD
How it was run: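 Healthy Chinese adults took 200 or 400 mg test compound once daily for 8 days. Blood was drawn pre/post-dose Day 1, pre-dose Days 2–8 and post-dose Day 8. Parent and main metabolite were measured by validated LC-MS/MS after protein precipitation, with deuterated internal standards. Linear ranges: 2.00–2000 and 10.0–10,000 ng/mL. Noncompartmental analysis used trapezoidal AUC. CL/F came from AUCtau. Below-limit values counted as zero.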

[3] = test system: Chinese healthy subjects; assay: 24-hour urinary glucose excretion; format: in vivo, human
How it was run: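 Randomized, double-blind, placebo-controlled study in healthy Chinese adults given 200 or 400 mg test compound or placebo orally once daily before the first meal for 8 days. Post-dose urine was pooled over 24 h in 0–8 h and 8–24 h fractions on Day 1 and Day 8. Glucose was assayed centrally, with results withheld from investigators, and reported as absolute excretion.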

[4] = test system: SGLT2; conditions: cited from earlier work
[5] = test system: healthy volunteers in the United States; conditions: achieved at the 300mg dose, study LX4211-1-101; cited from earlier work
[6] = cited from earlier work
[7] = across sotagliflozin treatment groups
[8] = sotagliflozin 200 mg qd, 8 days, N=9
[9] = sotagliflozin 400 mg qd, 8 days, N=9
[10] = co-administered with food (high fat/high caloric)

CCOc1ccc(Cc2cc([C@@H]3O[C@H](SC)[C@@H](O)[C@H](O)[C@H]3O)ccc2Cl)cc1 [Sotagliflozin]
tolerability ([1]; 200 mg and 400 mg per day, 8 days): well tolerated | PCSAs of QRS interval >110 ms, number of subjects ([1]; 200mg sotagliflozin, none increased from baseline ≥25%): 2 | asymptomatic alanine aminotransferase (ALT) increase ([1]; AE in 1 subject (400 mg group)): < 2 × upper limit of normal (ULN) | constipation, number of subjects [1, 7]: 1 | dizziness, number of subjects [1, 7]: 2 | folliculitis, number of subjects [1, 7]: 1 | TEAE: Blood phosphorus increased [1, 8]: 1 (11.1%) n (%) | TEAE: Chest discomfort [1, 8]: 1 (11.1%) n (%) | TEAE: Dizziness [1, 8]: 1 (11.1%) n (%) | TEAE: Folliculitis [1, 8]: 1 (11.1%) n (%) | TEAE: Petechiae [1, 8]: 1 (11.1%) n (%) | TEAE: Proteinuria [1, 8]: 1 (11.1%) n (%) | TEAE: White blood cell count decreased [1, 8]: 1 (11.1%) n (%) | increased blood ketone body (TEAE value) ([1]; sotagliflozin 400 mg group, 1 subject): 0.61 mmol/L | TEAE: Alanine aminotransferase increased [1, 9]: 1 (11.1%) n (%) | TEAE: Asthenia [1, 9]: 1 (11.1%) n (%) | TEAE: Blood ketone body increased [1, 9]: 1 (11.1%) n (%) | TEAE: Blood urine present [1, 9]: 1 (11.1%) n (%) | TEAE: Constipation [1, 9]: 1 (11.1%) n (%) | TEAE: Dermatitis [1, 9]: 1 (11.1%) n (%) | TEAE: Dizziness [1, 9]: 1 (11.1%) n (%) | TEAE: Haemorrhoidal haemorrhage [1, 9]: 1 (11.1%) n (%) | TEAE: Headache [1, 9]: 1 (11.1%) n (%) | TEAE: Mouth ulceration [1, 9]: 1 (11.1%) n (%) | TEAEs considered treatment-related by the Investigator ([1]; sotagliflozin groups (200 and 400 mg)): 44.4% | degree of accumulation ([2]; 200 or 400 mg qd for 8 days): less than 2 fold | estimated increase for AUCtau for a 2-fold increase between doses ([2]; Day 1, 200 to 400 mg): 2.02 fold | estimated increase for Cmax for a 2-fold increase between doses ([2]; Day 1, 200 to 400 mg): 1.56 fold | estimated increase for AUCtau for a 2-fold increase between doses ([2]; Day 8, 200 to 400 mg): 1.70 fold | estimated increase for Cmax for a 2-fold increase between doses ([2]; Day 8, 200 to 400 mg): 1.89 fold | half-life ([2]; human, plasma, oral, 400 mg, Mean t1/2z, range over 200 and 400 mg dose levels, Day 8): 20.5 to 22.4 h | CL/F ([2]; sotagliflozin 200 mg qd, Day 8): 267 L/h | CL/F ([2]; sotagliflozin 400 mg qd, Day 8): 307 L/h | 24-hour UGE ([3]; sotagliflozin 200 mg qd, Day 1, mean (±SD)): 188.17 (±51.957) mmol | 24-hour UGE ([3]; sotagliflozin 200 mg qd, Day 8, mean ± SD): 213.02 (±67.216) mmol | 24-hour UGE ([3]; sotagliflozin 400 mg qd, Day 1, mean (±SD)): 250.18 (±38.063) mmol | 24-hour UGE ([3]; sotagliflozin 400 mg qd, Day 8, mean ± SD): 263.90 (±56.665) mmol | selectivity for SGLT2 than that for SGLT1 [4]: 20 fold | maximum 24 h UGE [5]: 44 g | accumulation index at steady state ([6]; EMA data, European-American populations): about 2 | Cmax with food compared to fasted condition [6, 10]: ~2.5 fold | total exposure with food compared to fasted condition [6, 10]: ~1.5 fold
